High-throughput results from PubChem.
Most compounds without a hit are left out; they make up all but 1.4% or so of the library.
TbMetRS inhib – Trypanosoma brucei MetRS inhibition; purified T. brucei MetRS, ATP depletion, Kinase-Glo luminescence; inhibition, % at 11.9 µM; 0.4% of 360,000 active;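 active = inhibition above a per-plate cutoff of the control wells' mean inhibition plus 3 SD, cut at about 5.5% in these data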;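 also: 0% = DMSO wells median and 100% = median of wells with control inhibitor compound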
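Material – parasite MetRS enzyme · Medium – HEPES-MgCl2-KCl buffer plus DTT, spermine, BSA, pyrophosphatase · Reagent – ATP, methionine and E. coli bulk tRNA substrates · Times – 15 min enzyme-compound preincubation, 2 h reaction, 10 min detection, 25 °C · Measured by – luminescence of leftover ATP · Evaluation – percent inhibition relative to median high and low control wells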
IDE cell activ – IDE (human) activation, cell-based; P14735; HEK cells, FAbeta-B cleavage, fluorescence polarization; 0% vehicle, 100% cell-free pure enzyme wells; activation, % at 5.96 µM; 0.073% of 340,000 active; AID 493087;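 active = activation above the mean of all tested compounds plus 3 SD, set per screening campaign, cut at about 17% in these data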
Target sequence (P14735 whole entry, looked up): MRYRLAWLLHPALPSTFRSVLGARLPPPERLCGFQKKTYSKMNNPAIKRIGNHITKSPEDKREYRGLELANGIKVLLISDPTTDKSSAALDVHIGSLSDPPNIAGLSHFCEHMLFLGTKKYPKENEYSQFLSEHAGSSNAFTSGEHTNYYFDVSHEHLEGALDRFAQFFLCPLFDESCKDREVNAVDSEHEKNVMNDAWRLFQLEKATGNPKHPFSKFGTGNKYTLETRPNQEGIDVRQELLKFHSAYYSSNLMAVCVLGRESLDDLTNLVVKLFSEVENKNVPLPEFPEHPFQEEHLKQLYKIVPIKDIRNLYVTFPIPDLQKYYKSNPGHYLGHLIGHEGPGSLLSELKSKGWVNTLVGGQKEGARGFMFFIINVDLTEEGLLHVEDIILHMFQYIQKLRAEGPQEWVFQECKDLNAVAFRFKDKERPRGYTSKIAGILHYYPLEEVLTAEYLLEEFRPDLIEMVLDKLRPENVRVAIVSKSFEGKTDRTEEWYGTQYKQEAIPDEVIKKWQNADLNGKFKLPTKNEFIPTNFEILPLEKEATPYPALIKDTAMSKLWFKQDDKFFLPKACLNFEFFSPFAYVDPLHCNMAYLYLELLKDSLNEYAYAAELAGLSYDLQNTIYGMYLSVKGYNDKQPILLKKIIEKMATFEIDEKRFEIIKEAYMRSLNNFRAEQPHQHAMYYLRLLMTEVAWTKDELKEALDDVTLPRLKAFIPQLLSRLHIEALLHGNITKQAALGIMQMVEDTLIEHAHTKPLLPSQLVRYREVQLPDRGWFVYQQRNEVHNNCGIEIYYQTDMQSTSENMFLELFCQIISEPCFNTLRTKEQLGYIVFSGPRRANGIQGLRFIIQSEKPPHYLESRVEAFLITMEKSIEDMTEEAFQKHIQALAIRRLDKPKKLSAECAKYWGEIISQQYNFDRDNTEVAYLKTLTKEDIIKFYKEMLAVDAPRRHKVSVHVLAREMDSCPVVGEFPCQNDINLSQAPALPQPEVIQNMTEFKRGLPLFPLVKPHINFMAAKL
Efflux pump inh – blocks antifungal efflux pumps in multiplex yeast assay | S. cerevisiae Candida pump triplex, Nile Red efflux | inhibition, % at 10 µM | 0.44% of 330,000 active;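 active = plate passing quality check with inhibition over a set limit, or well fluorescence over plate mean plus 4 SD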;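 also: Nile Red retained in pooled yeast measured as flow cytometry median fluorescence; 0% = buffer negative control and 100% = Enniatin B positive control; higher means more Nile Red kept so more efflux inhibition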
IDE cell inh – inhibits human insulin-degrading enzyme in HEK cells; FAbetaB cleavage, fluorescence polarization; inhibition, % at 5.59 µM; 0.41% of 320,000 active; AID 434962;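 active = percent inhibition above the average of all tested compounds plus 3 SD, set per screening campaign, cut at about 16% in these data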;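 also: IDE supplied by intact live HEK cells; FP after avidin binding of uncleaved biotin substrate so inhibition keeps polarization high; 0% = DMSO wells and 100% = 60 µM reference IDE inhibitor Ii1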
HDAC3 inh – inhibitors of human histone deacetylase 3; O15379; recombinant HDAC3, fluorogenic peptide/trypsin coupled, fluorescence; inhibition, % at 8.3 µM; 0.15% of 320,000 active; AID 2718; in the data active = inhibition above about 26%, passing the limit was not always enough
Yeast superoxide – yeast age-related superoxide inhibition as caloric restriction mimetic; S. cerevisiae aged cells, superoxide DHE fluorescence; stronger effect = lower value; superoxide response (% of plate mean), % at 10 µM; 0.18% of 330,000 active; AID 2690;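 active = superoxide response under a set limit, about three screen SD below normal, cut at about 65% in these data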;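 also: yeast aged for seven days with compound at 30 °C before DHE staining; 100% = average MFI of all compound-treated wells on the plate with controls excluded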
Cmpd fluor yeast – counter-screen for efflux pump inhibitors: compound fluorescence; shares compounds with Efflux pump inh; S. cerevisiae AD/pABC3, flow cytometry; 4% of 1,700 active; fluorescence ratio to DMSO, % at 10 µM;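 active = fluorescence ratio to DMSO above its plate's cutoff, the plate mean ratio plus 5 SD, cut at about 210% in these data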;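 also: unstained yeast with no Nile Red so the signal is compound autofluorescence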
CaMdr1 efflux inh – inhibitors of Candida albicans Mdr1 efflux pump; shares compounds with Efflux pump inh; S. cerevisiae AD/CaMDR1, Nile Red efflux, flow cytometry; inhibition, % at 10 µM; 1% of 1,700 active; AID 588518; in the data active = inhibition above about 26%;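 also: 0% = DMSO vehicle and 100% = reference inhibitor; higher means more Nile Red retained so more efflux inhibition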
CaCdr2 efflux inh – Candida Cdr2 efflux pump inhibition | shares compounds with Efflux pump inh | S. cerevisiae AD/CaCDR2, Nile Red retention, flow cytometry | 4% of 1,700 active | Nile Red retention ratio vs DMSO, % at 10 µM; in the data active = Nile Red retention ratio vs DMSO above about 190%;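 also: higher ratio means more blocking of Cdr2 efflux of the dye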
CaCdr1 efflux inh – blocks the Candida albicans Cdr1 efflux pump in yeast; S. cerevisiae AD/CaCDR1, Nile Red efflux, flow cytometry; inhibition, % at 10 µM; 1% of 1,700 active; shares compounds with Efflux pump inh;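 active = inhibition above the screen-wide mean plus twice its standard deviation, cut at about 32% in these data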
TbMetRS confirm – Trypanosoma brucei MetRS inhibition confirmed; shares compounds with TbMetRS inhib; T. brucei MetRS enzyme, luminescence (ATP depletion); inhibition, % at 11.9 µM; 93% of 1,400 active; in the data active = inhibition above about 7%
Jurkat cytotox – counter-screen for T. brucei MetRS inhibitors: Jurkat cell cytotoxicity; shares compounds with TbMetRS inhib; Jurkat cells viability, ATP luminescence; inhibition, % at 8.3 µM; 12% of 1,400 active; in the data active = inhibition above about 15%;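 also: 0% = vehicle and 100% = reference inhibitor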
TbMetRS FP orth – T. brucei MetRS inhibition, orthogonal assay; purified T. brucei MetRS, fluorescence polarization; AID 651607; inhibition, % at 11.9 µM; shares compounds with TbMetRS inhib; 44% of 1,400 active; in the data active = inhibition above about 17%;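 also: 0% = vehicle wells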
An asterisk follows results filed as active; / = no result shown; + = active, no number.

SMILES | TbMetRS inhib | IDE cell activ | Efflux pump inh | IDE cell inh | HDAC3 inh | Yeast superoxide | Cmpd fluor yeast | CaMdr1 efflux inh | CaCdr2 efflux inh | CaCdr1 efflux inh | others
CCc1ccc2c(CN3CC=C(c4ccccc4)CC3)cc(=O)oc2c1 | 1 | 2 | 10* | 0 | 3 | 103 | 107 | 0 | 101 | 0
COc1ccc(C2=NCC(=O)N(CC(=O)NCc3ccco3)c3sc4c(c32)CCCC4)cc1 | -1 | 2 | 0.8* | -1 | 10 | 131 | 113 | 0 | 100 | 0
Cn1ncnc2c(=O)n(C)c(=O)nc1-2 | 40* | 3 | 0 | -3 | 4 | 91 | / | / | / | / | TbMetRS confirm=21*;Jurkat cytotox=87*;TbMetRS FP orth=5
CC1=CC(=O)OC2CC3OC4C[C@@H](C)C5OC6CC7O[C@]8(C)C/C=C\C9OC%10CC%11OC(CC(C)CO)CC(O)[C@]%11(C)OC%10CC9OC8C[C@]7(C)O[C@]6(C)CCC5OC4C[C@]3(C)OC12 (stereo partly drawn) | 0 | -2 | 1.4* | 4 | 6 | 101 | 105 | 0 | 106 | 1
Cc1ccc(-c2cc(-c3ccc(C)cc3)[n+](-c3ccccc3)c(-c3ccc(C)cc3)c2)cc1 | 0 | 3 | 34* | 3 | 11 | 95 | 105 | 20 | + | 15
COc1ccc(NC(=O)N2CCC3(CC2)OCCO3)cc1OC | -1 | 7 | 11* | -6 | -1 | 99 | 103 | 0 | 108 | 0
C=CCOC(=O)N1Cc2ccccc2-n2nncc2C1 | -2 | / | / | / | / | / | / | / | / | /
N#CC1c2ccccc2-n2nncc2CN1C(=O)c1ccccc1F (stereo not drawn) | 0 | / | / | / | / | / | / | / | / | /
COc1ccc2c(CN3CC=C(c4ccccc4)CC3)cc(=O)oc2c1 | -1 | 3 | 0 | 1 | -6 | 90 | / | / | / | /
CCN(CC)c1ccc(/C=C2\C(=O)NC(=O)N(Cc3ccco3)C2=O)cc1 | -1 | -4 | 0.5* | 5 | 2 | 108 | 82 | 0 | 102 | 0
CCN(CC)c1ccc(/C=C2/C(=O)NC(=O)N(CC3CCCO3)C2=O)cc1 (stereo not drawn) | 0 | -4 | 0 | 6 | 5 | 89 | / | / | / | /
S=P(Nn1cnnc1)(c1ccc(Br)cc1)c1ccc(Br)cc1 | 1 | 3 | 0 | 3 | 15 | 109 | / | / | / | /
COC(=O)C1=C(c2cccc(C#N)c2)C[C@@H]2CC[C@H]1N2C(=O)NCCc1ccccc1 | 0 | 4 | 0 | -5 | 0 | 115 | / | / | / | /
O=c1[nH]sc2cc(F)ccc12 | -1 | -32 | / | / | / | / | / | / | / | /
CCN(CC)C(=O)c1ccc(NC(=O)COc2ccc([N+](=O)[O-])cc2Cl)cc1 | 1 | 3 | 19* | -1 | 2 | 109 | 116 | 0 | 119 | 0
Cc1ccc(-c2cc(-c3ccccc3)cc(-c3ccccc3)[n+]2-c2ccccc2)cc1 | 0 | -1 | 0 | 0 | -1 | 95 | / | / | / | /
Cc1cccc(C2=NCC(=O)N(CC(=O)NCc3ccco3)c3sc4c(c32)CCCC4)c1 | -1 | 5 | 0 | -3 | 5 | 94 | / | / | / | /
